{"source": "ChEMBL document CHEMBL4346690", "about": "“Structure-activity relationship studies of (E)-3,4-dihydroxystyryl alkyl sulfones as novel neuroprotective agents based on improved antioxidant, anti-inflammatory activities and BBB permeability” (Eur J Med Chem, 2019)", "key": {"[1]": {"assay": "Cytotoxicity against rat PC12 cells assessed as cell viability at 100 uM after 24 hrs by MTT assay", "assay_type": "cell-based, PC-12", "conditions": "read-out: Activity", "outline": "(§1)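 Cells kept in high-glucose DMEM with 10% FBS and 1% PS at 37 °C, 5% CO2. Plated 1 day, then compounds for 24 h; viability by MTT at 100 µM as ODtreated/ODcontrol × 100%, untreated = 100%. Mean ± SD, n = 3.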"}, "[2]": {"assay": "Cytotoxicity against […] BV2 cells assessed as cell viability at 100 uM after 24 hrs by MTT assay", "assay_type": "cell-based", "conditions": "read-out: Activity", "outline": "as §1"}, "PC-12 [3]": {"test_system": "PC-12", "assay": "Neuroprotection against H2O2-induced cell death in rat PC12 cells assessed as decrease in early apoptotic cells at 10 uM preincubated for 3 hrs followed by H2O2 addition and measured 3 hrs by Annexin V-FITC/propidium iodide staining based fluorescence microscopic method", "assay_type": "functional", "outline": "(§2)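 PC12 cells (1.5 × 10^5 cells mL−1, 35 mm dishes) plated 1 day, pretreated 3 h at 2.5 or 10 µM, then exposed to H2O2 (final 400 µM) for 3 h. Washed with ice-cold PBS, stained with Annexin V-FITC and PI in binding buffer for 5 min at 25 °C in the dark, and counted by fluorescence microscopy as early (AV+) or late (AV+PI+) apoptotic cells.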"}, "[4]": {"assay": "Antioxidant activity assessed as DPPH radical scavenging activity after 1 hr by […]", "assay_type": "functional", "outline": "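DPPH (0.2 mM) in ethanol mixed with sample, kept 1 h at room temperature, absorbance read at 517 nm. Scavenging % = [1−(Ac−Ab)/A0]×100, where Ab is the sample in ethanol without DPPH and A0 is the ethanol+DPPH control. EC50 reported; vitamin C used as reference antioxidant; mean ± SD, n = 3.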"}, "PC-12 [5]": {"test_system": "PC-12", "assay": "Neuroprotection against H2O2-induced cell death in rat PC12 cells assessed as increase in cell viability at 5 uM preincubated for 3 hrs followed by H2O2 addition and measured after 3 hrs by MTS assay relative to CAPE", "assay_type": "functional", "outline": "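PC12 cells plated at 2 × 10^5 cells/mL for 1 day, pretreated with compound (2.5, 5, 10 µM) for 3 h, then H2O2 added (final 400 µM) for 3 h. Viability read by MTS at 490 nm, untreated cells = 100%. Mean ± SD, n = 3.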"}, "[6]": {"assay": "Anti-neuroinflammatory activity in […] BV2 cells assessed as reduction in LPS-induced NO production preincubated for 3 hrs followed by LPS stimulation for 24 hrs by Griess assay", "assay_type": "functional, cell-based", "conditions": "BV-2", "outline": "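BV2 microglia seeded 3 × 10^5 cells mL−1 for 1 day; compounds in medium added for 3 h, then LPS (final 100 ng mL−1) for a further 24 h. Supernatant mixed with Griess reagent, absorbance at 540 nm. Inhibition % from NO release of LPS-only, unstimulated and compound+LPS wells; IC50 reported; mean ± SD, n = 3.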"}, "PC-12 [7]": {"test_system": "PC-12", "assay": "Neuroprotection activity in rat PC12 cells assessed as reduction in 6-OHDA-induced cell damages at 10 uM preincubated for 3 hrs followed by H2O2 addition and measured after 24 hrs by MTT assay relative to control", "assay_type": "functional, cell-based", "conditions": "in the assay text read “6-OHDA addition” for “H2O2 addition”", "outline": "(§3)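 PC12 cells plated at 2 × 10^5 cells mL−1 for 1 day, pretreated 3 h with compounds at 2.5, 5 or 10 µM, then 6-OHDA (final 250 µM) added for 24 h. Viability by MTT, absorbance 570 nm; untreated cells = 100%; mean ± SD, n = 3.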"}, "PC-12 [8]": {"test_system": "PC-12", "assay": "Neuroprotection against H2O2-induced cell death in rat PC12 cells assessed as decrease in apoptotic cells at 2.5 uM preincubated for 3 hrs followed by H2O2 addition and measured 3 hrs by Annexin V-FITC/propidium iodide staining based fluorescence microscopic method", "assay_type": "functional", "outline": "as §2"}, "PC-12 [9]": {"test_system": "PC-12", "assay": "Neuroprotection against H2O2-induced cell death in rat PC12 cells assessed as decrease in late apoptotic cells at 10 uM preincubated for 3 hrs followed by H2O2 addition and measured 3 hrs by Annexin V-FITC/propidium iodide staining based fluorescence microscopic method", "assay_type": "functional", "outline": "as §2"}, "[10]": {"assay": "Potency index, ratio of IC50 for CAPE to IC50 for test compound for anti-neuroinflammatory activity in […] BV2 cells", "assay_type": "functional"}, "[11]": {"assay": "Potency index, ratio of IC50 for (E)-4-(2-((3-phenylpropyl)sulfonyl)vinyl)benzene-1,2-diol to IC50 for test compound for anti-neuroinflammatory activity in […] BV2 cells", "assay_type": "functional"}, "PC-12 [12]": {"test_system": "PC-12", "assay": "Neuroprotection activity in rat PC12 cells assessed as reduction in 6-OHDA-induced cell damages at 2.5 uM preincubated for 3 hrs followed by H2O2 addition and measured after 24 hrs by MTT assay relative to control", "assay_type": "functional, cell-based", "conditions": "in the assay text read “6-OHDA addition” for “H2O2 addition”", "outline": "as §3"}, "[13]": {"assay": "Cytotoxicity against […] BV2 cells assessed as cell viability at 0.625 to 40 uM after 24 hrs by MTS assay", "assay_type": "cell-based", "conditions": "read-out: Activity", "outline": "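Viability of BV2 cells read by MTS under the NO-assay conditions: 3 h compound (0.625–40 µM) pretreatment followed by LPS 100 ng mL−1 for 24 h.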"}, "PC-12 [14]": {"test_system": "PC-12", "assay": "Neuroprotection against H2O2-induced cell death in rat PC12 cells assessed as increase in cell viability at 2.5 to 5 uM preincubated for 3 hrs followed by H2O2 addition and measured after 3 hrs by MTS assay", "assay_type": "functional, cell-based", "outline": "(§4)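 PC12 cells plated at 2 × 10^5 cells mL−1 for 1 day, pretreated 3 h with compounds, then H2O2 (final 400 µM) for 3 h. Viability by MTS at 490 nm relative to untreated cells (100%); single-concentration tests at 2.5, 5, 10 µM and IC50 values; mean ± SD, n = 3.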"}, "PC-12 [15]": {"test_system": "PC-12", "assay": "Neuroprotection activity in rat PC12 cells assessed as reduction in H2O2-induced cell death preincubated for 3 hrs followed by H2O2 addition and measured after 3 hrs by MTS assay", "assay_type": "functional, cell-based", "outline": "as §4"}, "[16]": {"assay": "Inhibition of soybean 15-LOX using arachidonic acid or linoleic acid as substrate incubated for 10 mins by colorimetric lipoxygenase inhibitor screening assay kit method", "set-up": "species or system Glycine max", "outline": "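Soybean 15-LOX in a colorimetric kit: enzyme plus compound (1.25–100 µM, in assay buffer), reaction started with arachidonic or linoleic acid substrate, shaken at least 10 min. Chromogen added to stop and develop, absorbance at 490–500 nm; IC50 determined, mean ± SD, n = 3.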"}}, "note": "pEC50, pIC50: −log10 of the molar value. Activity calls are given as the source filed them. No cut-off for these calls is given here."}
{"smiles": "O=S(=O)(/C=C/c1ccc(O)c(O)c1)CCCC1CCCC1", "values": [{"measurement": "viability at 24 h, 100 µM", "setting": "[1]", "value": 70.5, "unit": "%"}, {"measurement": "viability at 24 h, 100 µM", "setting": "[2]", "value": 72.4, "unit": "%"}, {"measurement": "Activity", "setting": "PC-12 [3]", "value": "Active"}, {"measurement": "pEC50", "setting": "[4]", "value": 5.20}, {"measurement": "Activity", "setting": "PC-12 [5]", "value": 30, "unit": "%"}, {"measurement": "pIC50", "setting": "[6]", "value": 5.80}, {"measurement": "Activity", "setting": "PC-12 [7]", "value": "Active"}, {"measurement": "Activity", "setting": "PC-12 [8]", "value": "Active"}, {"measurement": "Activity", "setting": "PC-12 [9]", "value": "Active"}, {"measurement": "Ratio IC50", "setting": "[10]", "value": 4}, {"measurement": "Ratio IC50", "setting": "[11]", "value": 8}, {"measurement": "Activity", "setting": "PC-12 [12]", "value": "Active"}, {"measurement": "viability at 24 h, up to 40 µM", "setting": "[13]", "value": "> 90", "unit": "%"}, {"measurement": "Activity", "setting": "PC-12 [14]", "value": "Active"}, {"measurement": "pIC50", "setting": "PC-12 [15]", "value": 5.89}, {"measurement": "pIC50", "setting": "[16]", "value": 3.99}]}
{"smiles": "O=S(=O)(/C=C/c1ccc(O)c(O)c1)CCCc1ccccc1", "values": [{"measurement": "viability at 24 h, 100 µM", "setting": "[1]", "value": 86.1, "unit": "%"}, {"measurement": "viability at 24 h, 100 µM", "setting": "[2]", "value": 72, "unit": "%"}, {"measurement": "Activity", "setting": "PC-12 [3]", "value": "Active"}, {"measurement": "pEC50", "setting": "[4]", "value": 4.94}, {"measurement": "pIC50", "setting": "[6]", "value": 4.87}, {"measurement": "Activity", "setting": "PC-12 [7]", "value": "Active"}, {"measurement": "Activity", "setting": "PC-12 [8]", "value": "Active"}, {"measurement": "Activity", "setting": "PC-12 [9]", "value": "Active"}, {"measurement": "viability at 24 h, up to 40 µM", "setting": "[13]", "value": "> 90", "unit": "%"}, {"measurement": "pIC50", "setting": "PC-12 [15]", "value": 5.73}, {"measurement": "pIC50", "setting": "[16]", "value": 3.85}]}
{"smiles": "CC(Cc1ccc(O)c(O)c1)C(C)Cc1ccc(O)c(O)c1", "note": "(stereo not drawn) [NORDIHYDROGUAIARETIC ACID]", "values": [{"measurement": "pIC50", "setting": "[16]", "value": 5.68}]}
